From ChEMBL document CHEMBL1144439, “A novel class of in vivo active anticancer agents: achiral seco-amino- and seco-hydroxycyclopropylbenz[e]indolone (seco-CBI) analogues of the duocarmycins and CC-1065” (J Med Chem, 2005)

Columns and labels:
L1210 = assay: The concentration required for inhibiting the growth of the murine L1210 leukemia cells by 50%; format: functional, cell-based; settings: Mus musculus
Method in brief: (§1)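 MTT growth inhibition in murine lines grown in DMEM with 10% FBS, HEPES, glutamine, pen/strep at 37 °C, 5% CO2. Seeded 80 000 cells/well, continuous drug exposure (DMSO stock diluted in DMEM) for 72 h, quadruplicate wells per concentration. MTT added for 4 h, formazan dissolved in acid 2-propanol, read at 570 nm (reference 630 nm). IC50 extrapolated from averaged absorbance curves.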

[1] = The concentration required for inhibiting the growth of the murine B16-F0 melanoma cells by 50%; format: functional; settings: Mus musculus, B16F0; method in brief: as §1
K562 = assay: The concentration required for inhibiting the growth of the human K562 chronic myeloid leukemia cells by 50%; format: functional, cell-based
Method in brief: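 Drug exposure was […] in the dark, then cells were washed and plated at 10⁴ cells/well, eight wells per sample, and incubated 4 days. MTT was added for 5 h, formazan dissolved in DMSO and read at 550 nm.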

P815 = assay: The concentration required for inhibiting the growth of the murine P815 mastocytoma cells by 50%; format: functional, cell-based; settings: Mus musculus
Method in brief: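 P815 cells grown in DMEM with 10% FBS, HEPES, glutamine and pen/strep, seeded at 80 000 cells/well. Drug in DMSO/DMEM was added to final concentrations from 1.0 × 10^-12 to 1.0 × 10^-4 M, continuous for 72 h at 37 °C, 5% CO2, in quadruplicate. MTT was added for 4 h and solubilised in acid 2-propanol, read at 570/630 nm. IC50 was extrapolated from mean absorbance curves.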

SMILES | IC50 (L1210) | IC50 [1] | IC50 (K562) | IC50 (P815)
COc1ccc(/C=C/C(=O)Nc2cc(N)c3ccccc3c2CCCl)nc1 | 0.55 µM | 0.75 µM | – | –
COc1cc2cc(C(=O)N3CC(CCl)c4c3cc(O)c3ccccc43)[nH]c2c(OC)c1OC (stereo unspecified) | 0.0084 µM | 0.078 µM | 0.028 µM | –
COc1cc2cc(C(=O)Nc3cc(OCc4ccccc4)c4ccccc4c3CCCl)[nH]c2c(OC)c1OC | 51 µM | > 100 µM | – | –
COc1cc2cc(C(=O)Nc3cc(N)c4ccccc4c3CCOC(C)=O)[nH]c2c(OC)c1OC | 53 µM | 54 µM | – | –
COC(=O)c1[nH]c2c(O)cc(NC(=O)c3cc4cc(OC)c(OC)c(OC)c4[nH]3)c(CCCl)c2c1C(=O)OC | 4.2 µM | 6.8 µM | 0.25 µM | 5.4 µM
COc1cc2cc(C(=O)NC3=C(CCCl)CCC(O)=C3)[nH]c2c(OC)c1OC | – | – | 1.43 µM | –
COc1ccc(/C=C/C(=O)Nc2cc(N)c3ccccc3c2CCCl)c(OC)n1 | 0.18 µM | 0.062 µM | – | –
